Here are results for 23 compounds from ChEMBL document CHEMBL1127433, “N6-substituted adenosine receptor agonists. Synthesis and pharmacological activity as potent antinociceptive agents” (J Med Chem, 1994).

Assay [1] addresses T1, Adenosine A2 receptor (Rattus norvegicus) (UniProt P29276+P30543). Description: Percent displacement from adenosine A2 receptor at 10e-5 M in rat striatal membrane in vitro. The class given is cell membranes.
The target in assay [2] is T2, Adenosine receptor A1 (Rattus norvegicus) (UniProt P25099).
T2 sequence (whole entry): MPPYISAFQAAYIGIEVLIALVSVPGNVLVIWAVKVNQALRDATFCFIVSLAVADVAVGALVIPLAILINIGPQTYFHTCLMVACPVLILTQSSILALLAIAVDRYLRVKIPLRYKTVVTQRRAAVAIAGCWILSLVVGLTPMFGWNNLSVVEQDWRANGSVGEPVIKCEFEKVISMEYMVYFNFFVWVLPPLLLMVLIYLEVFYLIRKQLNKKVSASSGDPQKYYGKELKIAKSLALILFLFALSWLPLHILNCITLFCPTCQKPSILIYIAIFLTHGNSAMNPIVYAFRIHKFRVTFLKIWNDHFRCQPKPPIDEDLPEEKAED
The assay can be described thus: Percent displacement from adenosine A1 receptor at 10e-7 M in rat brain membrane in vitro. The class given is cell membranes.

For another assay, the system named is Mus musculus. Description: Effective dose for phenylbenzoquinone-induced writhing in mice after peroral administration expressed as analgesic activity. Format: functional. A digest of the protocol:
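Mice dosed orally (0.5 mL/20 g); 1 h later given 0.02% phenylbenzoquinone in hydroalcoholic solution ip (0.20-0.24 mL). Writhings and stretches counted from minute 5 to minute 10. Six animals per group. Inhibition taken against the control mean; ED50 (50% decrease) by linear regression.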
(An intraperitoneal irritant provokes the stretching counted in writhing tests.)

Assay [3] concerns the target T1, Adenosine A2 receptor (Rattus norvegicus). Description: Percent displacement from adenosine A2 receptor at 10e-7 M in rat striatal membrane in vitro. The class given is cell membranes. To be noted: Striatum.
The target in assay [4] is T2, Adenosine receptor A1 (Rattus norvegicus). Description: Percent displacement from adenosine A1 receptor at 10e-5 M in rat brain membrane in vitro. The class given is cell membranes.
A further assay addresses Adenosine A2 receptor (Rattus norvegicus, UniProt P29276+P30543). The assay can be described thus: Binding affinity for adenosine A2 receptor in vitro using rat striatal membrane. Format: cell membranes. The method, boiled down:
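Rat striatal membranes in 50 mM Tris-HCl, 10 mM MgCl2, pH 7.7, adenosine deaminase treated (1 U/mL, 30 min). Incubated with [3H]NECA (4 nM, 50 μL) plus 0.11 μM cyclopentyladenosine and competitor for 60 min at 25 °C. Nonspecific binding defined with 5 μM NECA. GF/B filtration, scintillation counting, triplicate. IC50 from log-logit regression, Ki via Cheng-Prusoff, one experiment.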

The target of the next assay is T3, Adenosine receptor A1 (Rattus norvegicus, UniProt P25099).
T3 sequence (P25099 whole entry): T2 sequence (whole entry)
The assay can be described thus: Binding affinity for adenosine A1 receptor in vitro using rat brain membranes. Format: cell membranes. The method, boiled down: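 Whole rat brain membranes, homogenized in 50 mM Tris-HCl pH 7.4 and spun at 1090g then 48000g, pretreated with adenosine deaminase 1 U/mL for 30 min. Nonspecific binding defined with 10 μM PIA. Separated by GF/B filtration and scintillation counted, in triplicate. IC50 from log-logit regression, Ki via Cheng-Prusoff, one experiment.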

By ED50 is commonly meant the midpoint of the dose-response relation. In general, Ki refers to the equilibrium dissociation constant of an inhibitor or competing ligand from its target. Lower therefore signals higher affinity.

Molecules are shown by their SMILES. Activity calls are given as the source filed them. The calls are words filed in the database; no cut-off is given here.

As for `Cc1ccccc1Cn1cc(CCNc2ncnc3c2ncn3C2O[C@H](C(=O)NC3CC3)[C@@H](O)[C@H]2O)c2ccccc21` (stereo not given in full), the Displacement was found to be 93% in assay [1], 40% in assay [2], 27% in assay [3] and 98% in assay [4]. In addition, in the assay with Mus musculus (po), the ED50 was below 3 mg/kg.

`Cc1ccc(C)c(Cn2cc(CCNc3ncnc4c3ncn4[C@@H]3O[C@H](C(N)=O)[C@@H](O)[C@H]3O)c3ccccc32)c1`: the Displacement in assay [1] was found to be 61%; in assay [2], 17%; in assay [3] it was 0%; in assay [4], 87%. The compound further displayed an ED50 in the assay on Mus musculus (po) above 30 mg/kg. The Ki at Adenosine A2 receptor was determined as 2600 nM; on Adenosine receptor A1, 510 nM.

As to `COCCn1cc(CCNc2ncnc3c2ncn3[C@@H]2O[C@H](C(=O)NC3CC3)[C@@H](O)[C@H]2O)c2ccccc21`, the Displacement came out at 90% in assay [1], 61% in assay [2], 19% in assay [3] and 98% in assay [4]. Further, the median effective dose (ED50) in the assay with Mus musculus (po) came out at 1.2 mg/kg. Also, the inhibition constant (Ki) at Adenosine A2 receptor worked out at 370 nM; at Adenosine receptor A1 it was 23 nM.

Take `O=C(NC1CC1)[C@H]1OC(n2cnc3c(NCCc4cn(Cc5ccc(Cl)cc5)c5ccccc45)ncnc32)[C@H](O)[C@@H]1O` (stereo not given in full): the Displacement in assay [1] was determined as 91%; in assay [2], 46%; in assay [3] it was 30%; in assay [4], 98%. The compound further came in with an ED50 in the assay on Mus musculus (po) of 0.9 mg/kg. For the same compound, the values for the inhibition constant (Ki) on Adenosine A2 receptor and on Adenosine receptor A1 were 320 nM and 50 nM, respectively.

On to `COc1ccc2c(c1)c(CCNc1ncnc3c1ncn3C1O[C@H](C(=O)NC3CC3)[C@@H](O)[C@H]1O)cn2Cc1cc(C)ccc1C` (stereo not given in full), for which the Displacement in assay [1] was 91%; in assay [2] it was 16%; in assay [3], 17%; in assay [4], 100%. In the assay on Mus musculus (po), this compound showed a 50% effective dose (ED50) of 46.3 mg/kg.

With `O=C(NC1CC1)[C@H]1OC(n2cnc3c(NCCc4cn(Cc5ccc(Cl)s5)c5ccccc45)ncnc32)[C@H](O)[C@@H]1O` (stereo not given in full), the Displacement in assay [1] came to 82%; in assay [2], 47%; in assay [3], 6%; in assay [4], 100%. This compound also displayed an ED50 in the assay on Mus musculus (po) of 26.2 mg/kg.

As for `O=C(NC1CC1)[C@H]1O[C@@H](n2cnc3c(NCCc4cn(C5CCCC5)c5ccccc45)ncnc32)[C@H](O)[C@@H]1O`, the Displacement in assay [1] turned out to be 90%; in assay [2], 21%; in assay [3] it was 28%; in assay [4] it was 96%. In the assay on Mus musculus (po), this compound gave a median effective dose (ED50) of 1.5 mg/kg. Besides, the Ki was found to be 350 nM at Adenosine A2 receptor and 110 nM on Adenosine receptor A1.

`OC[C@H]1OC(n2cnc3c(NCCc4cn(Cc5c(Cl)cccc5Cl)c5ccccc45)ncnc32)[C@H](O)[C@@H]1O` (stereo not given in full): the Displacement in assay [1] came to 91%; in assay [2] it was 15%; in assay [3], 35%; in assay [4] it was 92%. Besides, the ED50 result in the assay on Mus musculus is “inactive”.

Take `CN(C)c1ccccc1Cn1cc(CCNc2ncnc3c2ncn3C2O[C@H](C(=O)NC3CC3)[C@@H](O)[C@H]2O)c2ccccc21` (stereo not given in full): the Displacement in assay [1] was 92%; in assay [2] it was 33%; in assay [3] it was 5%; in assay [4] it was 99%. The same compound showed a median effective dose (ED50) with Mus musculus (po) of 1.9 mg/kg. Also, the Ki on Adenosine A2 receptor was 760 nM; at Adenosine receptor A1, 170 nM.

Regarding `O=C(NC1CC1)[C@H]1OC(n2cnc3c(NCCc4c(-c5ccccc5)[nH]c5ccccc45)ncnc32)[C@H](O)[C@@H]1O` (stereo not given in full), the Displacement in assay [1] turned out to be 71%; in assay [2], 20%; in assay [3], 10%; in assay [4], 84%. For the same compound, the 50% effect level in the assay on Mus musculus (po) (ED50) was put at a dose of 27.1 mg/kg.

As for `CNC(=O)[C@H]1O[C@@H](n2cnc3c(NCCc4cn(Cc5cc(C)ccc5C)c5ccccc45)ncnc32)[C@H](O)[C@@H]1O`, the Displacement in assay [1] amounted to 68%; in assay [2], 12%; in assay [3], 0%; in assay [4], 80%. Also, in the assay with Mus musculus (po), the ED50 turned out to be 10.2 mg/kg. Also, the Ki at Adenosine A2 receptor is 3000 nM; on Adenosine receptor A1, 1400 nM.

For the compound `O=C(NC1CC1)[C@H]1O[C@@H](n2cnc3c(NCCc4cn(CCN5CCCC5)c5ccccc45)ncnc32)[C@H](O)[C@@H]1O`, the Displacement in assay [1] is 95%; in assay [2], 96%; in assay [3], 53%; in assay [4] it was 100%. For the same compound, the 50% effective dose (ED50) in the assay on Mus musculus (po) is 44.2 mg/kg. Moreover, the Ki at Adenosine A2 receptor came to 58 nM; on Adenosine receptor A1, 7.5 nM.

Take `Cc1c(CCNc2ncnc3c2ncn3[C@@H]2O[C@H](C(=O)NC3CC3)[C@@H](O)[C@H]2O)c2ccccc2n1C1CCCC1`: the Displacement in assay [1] is 92%; in assay [2], 15%; in assay [3] it was 6%; in assay [4], 77%. Further, in the assay with Mus musculus (po), the 50% effect level (ED50) was put at a dose of 0.5 mg/kg. Further, the Ki at Adenosine A2 receptor is 2180 nM; on Adenosine receptor A1, 895 nM.

Regarding `Cc1ccc(C)c(Cn2c(C)c(CCNc3ncnc4c3ncn4C3O[C@H](C(=O)NC4CC4)[C@@H](O)[C@H]3O)c3ccccc32)c1` (stereo not given in full), the Displacement in assay [1] worked out at 60%; in assay [2] it was 5%; in assay [3] it was 7%; in assay [4] it was 56%. Also, the ED50 with Mus musculus (po) is 1.2 mg/kg.

With `Cc1ccc(C)c(Cn2cc(C(C)CNc3ncnc4c3ncn4[C@@H]3O[C@H](C(=O)NC4CC4)[C@@H](O)[C@H]3O)c3ccccc32)c1` (stereo not given in full), the Displacement is 61% in assay [1], 28% in assay [2], 0% in assay [3] and 97% in assay [4]. Moreover, the ED50 in the assay on Mus musculus (po) was determined as 0.9 mg/kg. Moreover, the inhibition constant (Ki) at Adenosine A2 receptor turned out to be 2500 nM; at Adenosine receptor A1, 200 nM.

With `Cc1ccc(C)c(Cn2cc(CCNc3ncnc4c3ncn4C3O[C@H](C(=O)NCCN4CCOCC4)[C@@H](O)[C@H]3O)c3ccccc32)c1` (stereo not given in full), the Displacement in assay [1] came to 19%; in assay [2] it was 5%; in assay [3], 0%; in assay [4] it was 5%. In the assay with Mus musculus (po), this compound showed a 50% effective dose (ED50) above 60 mg/kg.

For the compound `C=CCn1cc(CCNc2ncnc3c2ncn3C2O[C@H](C(=O)NC3CC3)[C@@H](O)[C@H]2O)c2ccccc21` (stereo not given in full), the Displacement in assay [1] stood at 80%; in assay [2] it was 56%; in assay [3], 17%; in assay [4] it was 100%. For the same compound, in the assay on Mus musculus (po), the ED50 was found to be 5.3 mg/kg. The inhibition constant Ki turned out to be 280 nM at Adenosine A2 receptor and 39 nM at Adenosine receptor A1.

In the case of `O=C(NC1CC1)[C@H]1OC(n2cnc3c(NCCc4cn(Cc5ccccc5)c5ccccc45)ncnc32)[C@H](O)[C@@H]1O` (stereo not given in full), the Displacement in assay [1] is 94%; in assay [2], 35%; in assay [3], 41%; in assay [4] it was 99%. In addition, it took a dose of 18.1 mg/kg to reach the 50% effect level in the assay with Mus musculus (po) (ED50). In addition, the Ki was 270 nM on Adenosine A2 receptor and 40 nM at Adenosine receptor A1.

For `CC(Cc1cn(C2CCCC2)c2ccccc12)Nc1ncnc2c1ncn2C1O[C@H](C(=O)NC2CC2)[C@@H](O)[C@H]1O` (stereo not given in full), the Displacement in assay [1] worked out at 85%; in assay [2] it was 45%; in assay [3], 21%; in assay [4], 96%. Moreover, in the assay with Mus musculus (po), the median effective dose (ED50) came to 2.2 mg/kg.

As for `Cn1cc(CCNc2ncnc3c2ncn3C2O[C@H](C(=O)NC3CC3)[C@@H](O)[C@H]2O)c2ccccc21` (stereo not given in full), the Displacement in assay [1] worked out at 91%; in assay [2] it was 76%; in assay [3] it was 29%; in assay [4], 99%. For the same compound, it took a dose of 3 mg/kg to reach the 50% effect level with Mus musculus (po) (ED50). In addition, at Adenosine A2 receptor, the inhibitory constant (Ki) is 270 nM.

With `COc1ccc(Cn2cc(CCNc3ncnc4c3ncn4C3O[C@H](C(=O)NC4CC4)[C@@H](O)[C@H]3O)c3ccccc32)cc1` (stereo not given in full), the Displacement in assay [1] is 100%; in assay [2], 42%; in assay [3], 59%; in assay [4] it was 98%. In the assay on Mus musculus (po), this compound displayed an ED50 of 71.6 mg/kg.

Regarding `O=C(NC1CC1)[C@H]1OC(n2cnc3c(NCCc4cn(Cc5ccccn5)c5ccccc45)ncnc32)[C@H](O)[C@@H]1O` (stereo not given in full), the Ki on Adenosine A2 receptor is 390 nM; at Adenosine receptor A1 it was 39 nM.

In the case of `O=C(NC1CC1)[C@H]1OC(n2cnc3c(NCCc4cn(CCN5CCOCC5)c5ccccc45)ncnc32)[C@H](O)[C@@H]1O` (stereo not given in full), the Displacement in assay [1] is 88%; in assay [2] it was 52%; in assay [3] it was 20%; in assay [4] it was 100%. The compound also yielded an ED50 in the assay with Mus musculus (po) above 30 mg/kg.
